ChEMBL document CHEMBL1122125, “Synthesis and in vivo antitumor activity of potential 5-fluorouracil prodrugs” (1982)

Experiments:
Type in all cases: functional
Mus musculus [1] = test: Antitumor activity was determined for survival range of mice against P-388 leukemia in mice at a dose of 2 mg/kg
How it was run: (§1)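 Male B6D2F1J mice implanted ip with 10⁶ P-388 cells on day 0; test agents given ip on days 1–4 (qd × 4) in sterile saline, or in 10% Tween 80 for the lipophilic thioether. Groups of 5 treated mice, with 10–17 untreated controls per experiment. Mice weighed on days 1 and 7 to give the 7-day weight change in g and %. Survival recorded in days as median and range.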

Mus musculus [2] = test: Antitumor activity was determined for average 7-day weight change against P-388 leukemia in mice at a dose of 4 mg/kg
How it was run: (§2)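 Male B6D2F1J mice given 10⁶ P-388 cells ip on day 0, then treated ip once daily on days 1-4 (qd × 4), 5 mice per dose group. Compounds dosed in sterile saline, except one lipophilic thioether given in 10% Tween 80. Mice weighed on days 1 and 7; mean weight per mouse on day 1 and 7-day weight change reported in g and as percent.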

Mus musculus [3] = test: Antitumor activity was determined for median survival of mice against P-388 leukemia in mice at a dose of 2 mg/kg; how it was run: as §1
Mus musculus [4] = test: Antitumor activity was determined for 7-day average percent weight change against P-388 leukemia in mice at a dose of 4 mg/kg; how it was run: as §2
Mus musculus [5] = test: Antitumor activity was determined for 7-day average percent weight change against P-388 leukemia in mice at a dose of 2 mg/kg; how it was run: as §2
Mus musculus [6] = test: Antitumor activity was determined for average 7-day weight change against P-388 leukemia in mice at a dose of 8 mg/kg; how it was run: as §2
Mus musculus [7] = test: Percent increase in life span against P-388 leukemia in mice was determined at a dose of 8 mg/kg; conditions: P388
How it was run: (§3)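 Male B6D2F1J mice, 5 per dose group, received 10⁶ P-388 cells ip on day 0. Dosing was ip qd × 4 on days 1-4 in sterile saline, or 10% Tween 80 for the butyl thioether. Median survival times of treated (T) and untreated control (C, 10-17 mice) groups were compared: %ILS = [(T/C) − 1]100. Weights taken on days 1 and 7.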

Mus musculus [8] = test: Antitumor activity was determined for average weight on day 1 against P-388 leukemia in mice at a dose of 2 mg/kg
How it was run: (§4)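 Male B6D2F1J mice, groups of 5, inoculated ip with 10⁶ P-388 cells on day 0. Drug given ip on days 1-4 (qd × 4) in sterile saline, or in 10% Tween 80 for the poorly water-soluble thioether. Average weight per mouse recorded on day 1, with reweighing on day 7 for percent weight change. Untreated control groups had 10-17 animals per experiment.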

Mus musculus [9] = test: Antitumor activity was determined for survival range of mice against P-388 leukemia in mice at a dose of 8 mg/kg
How it was run: (§5)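 Male B6D2F1J mice, 5 per dose group, implanted ip with 10⁶ P-388 leukemia cells on day 0. Drug given ip daily on days 1-4 (qd × 4) in sterile saline, or in 10% Tween 80 for the butyl thioether. Survival range recorded in days. Untreated control groups had 10-17 animals per experiment. Mice weighed on days 1 and 7.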

Mus musculus [10] = test: Antitumor activity was determined for survival range of mice against P-388 leukemia in mice at a dose of 4 mg/kg; how it was run: as §1
Mus musculus [11] = test: Antitumor activity was determined for median survival of mice against P-388 leukemia in mice at a dose of 8 mg/kg; how it was run: as §1
Mus musculus [12] = test: Antitumor activity was determined for average weight on day 1 against P-388 leukemia in mice at a dose of 8 mg/kg; how it was run: as §4
Mus musculus [13] = test: Percent increase in life span against P-388 leukemia in mice was determined at a dose of 4 mg/kg; conditions: P388; how it was run: as §3
Mus musculus [14] = test: Antitumor activity was determined for median survival of mice against P-388 leukemia in mice at a dose of 4 mg/kg; how it was run: as §1
Mus musculus [15] = test: Antitumor activity was determined for 7-day average percent weight change against P-388 leukemia in mice at a dose of 8 mg/kg; how it was run: as §2
Mus musculus [16] = test: Antitumor activity was determined for average 7-day weight change against P-388 leukemia in mice at a dose of 2 mg/kg; how it was run: as §2
Mus musculus [17] = test: Percent increase in life span against P-388 leukemia in mice was determined at a dose of 2 mg/kg; conditions: P388; how it was run: as §3
L1210 = test: Evaluated for cytotoxicity against L1210 mouse leukemia cells; conditions: read-out: ID50 (the source's name)
How it was run: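 L1210 murine leukemia cells in Eagle's minimal essential medium with 15% fetal calf serum, streptomycin (100 μg/mL), penicillin (100 units/mL) and 0.05 mM 2-mercaptoethanol. Cells counted by Coulter counter after 48 h exposure. ID50 is the 50% growth-inhibitory dose. Triplicate assays, standard deviation ±10%.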

Mus musculus [18] = test: Antitumor activity was determined for average weight on day 1 against P-388 leukemia in mice at a dose of 4 mg/kg; how it was run: as §4
Mus musculus [19] = test: Antitumor activity was determined for survival range of mice against P-388 leukemia in mice at a dose of 80 mg/kg; how it was run: as §5
Mus musculus [20] = test: Percent increase in life span against P-388 leukemia in mice was determined at a dose of 160 mg/kg; conditions: P388; how it was run: as §3
Mus musculus [21] = test: Antitumor activity was determined for average 7-day weight change against P-388 leukemia in mice at a dose of 640 mg/kg; how it was run: as §2
Mus musculus [22] = test: Antitumor activity was determined for average 7-day weight change against P-388 leukemia in mice at a dose of 320 mg/kg; how it was run: as §2
Mus musculus [23] = test: Antitumor activity was determined for average weight on day 1 against P-388 leukemia in mice at a dose of 320 mg/kg; how it was run: as §4
Mus musculus [24] = test: Antitumor activity was determined for 7-day average percent weight change against P-388 leukemia in mice at a dose of 640 mg/kg; how it was run: as §2
Mus musculus [25] = test: Antitumor activity was determined for average weight on day 1 against P-388 leukemia in mice at a dose of 80 mg/kg; how it was run: as §4
Mus musculus [26] = test: Percent increase in life span against P-388 leukemia in mice was determined at a dose of 640 mg/kg; conditions: P388; how it was run: as §3
Mus musculus [27] = test: Antitumor activity was determined for median survival of mice against P-388 leukemia in mice at a dose of 640 mg/kg; how it was run: as §1
Mus musculus [28] = test: Antitumor activity was determined for median survival of mice against P-388 leukemia in mice at a dose of 160 mg/kg; how it was run: as §1
Mus musculus [29] = test: Antitumor activity was determined for average 7-day weight change against P-388 leukemia in mice at a dose of 80 mg/kg; how it was run: as §2
Mus musculus [30] = test: Percent increase in life span against P-388 leukemia in mice was determined at a dose of 320 mg/kg; conditions: P388; how it was run: as §3
Mus musculus [31] = test: Antitumor activity was determined for average weight on day 1 against P-388 leukemia in mice at a dose of 640 mg/kg; how it was run: as §4
Mus musculus [32] = test: Antitumor activity was determined for median survival of mice against P-388 leukemia in mice at a dose of 320 mg/kg; how it was run: as §1
Mus musculus [33] = test: Antitumor activity was determined for 7-day average percent weight change against P-388 leukemia in mice at a dose of 80 mg/kg; how it was run: as §2
Mus musculus [34] = test: Percent increase in life span against P-388 leukemia in mice was determined at a dose of 80 mg/kg; conditions: P388; how it was run: as §3
Mus musculus [35] = test: Antitumor activity was determined for 7-day average percent weight change against P-388 leukemia in mice at a dose of 160 mg/kg; how it was run: as §2
Mus musculus [36] = test: Antitumor activity was determined for survival range of mice against P-388 leukemia in mice at a dose of 160 mg/kg; how it was run: as §1
Mus musculus [37] = test: Antitumor activity was determined for median survival of mice against P-388 leukemia in mice at a dose of 80 mg/kg; how it was run: as §1
Mus musculus [38] = test: Antitumor activity was determined for survival range of mice against P-388 leukemia in mice at a dose of 640 mg/kg; how it was run: as §1
Mus musculus [39] = test: Antitumor activity was determined for survival range of mice against P-388 leukemia in mice at a dose of 320 mg/kg; how it was run: as §1
Mus musculus [40] = test: Antitumor activity was determined for 7-day average percent weight change against P-388 leukemia in mice at a dose of 320 mg/kg; how it was run: as §2
Mus musculus [41] = test: Antitumor activity was determined for average weight on day 1 against P-388 leukemia in mice at a dose of 160 mg/kg; how it was run: as §2
Mus musculus [42] = test: Antitumor activity was determined for average 7-day weight change against P-388 leukemia in mice at a dose of 160 mg/kg; how it was run: as §2
Mus musculus [43] = test: Antitumor activity was determined for 7-day average percent weight change against P-388 leukemia in mice at a dose of 40 mg/kg; how it was run: as §2
Mus musculus [44] = test: Antitumor activity was determined for average 7-day weight change against P-388 leukemia in mice at a dose of 40 mg/kg; how it was run: as §2
Mus musculus [45] = test: Antitumor activity was determined for median survival of mice against P-388 leukemia in mice at a dose of 40 mg/kg; how it was run: as §1
Mus musculus [46] = test: Antitumor activity was determined for survival range of mice against P-388 leukemia in mice at a dose of 40 mg/kg; how it was run: as §1
Mus musculus [47] = test: Percent increase in life span against P-388 leukemia in mice was determined at a dose of 40 mg/kg; conditions: P388; how it was run: as §3
Mus musculus [48] = test: Antitumor activity was determined for average weight on day 1 against P-388 leukemia in mice at a dose of 40 mg/kg; how it was run: as §4

Structure (SMILES) | IC50 (L1210) [µM] | Survival range (Mus musculus [19]) | ILS at 160 mg/kg (Mus musculus [20]) [%] | Average weight (Mus musculus [23]) [g mouse-1] | Weight change (Mus musculus [24]) [%] | Average weight (Mus musculus [25]) [g mouse-1] | ILS at 640 mg/kg (Mus musculus [26]) [%] | Survival median (Mus musculus [27]) | Survival median (Mus musculus [28]) | Average weight (Mus musculus [29]) [g mouse-1] | ILS at 320 mg/kg (Mus musculus [30]) [%] | Average weight (Mus musculus [31]) [g mouse-1] | Survival median (Mus musculus [32]) | Weight change (Mus musculus [33]) [%] | ILS at 80 mg/kg (Mus musculus [34]) [%] | Weight change (Mus musculus [35]) [%] | Survival range (Mus musculus [36]) | Survival median (Mus musculus [37]) | Survival range (Mus musculus [38]) | Survival range (Mus musculus [39]) | further results
O=c1[nH]c(=O)n([C@@H]2O[C@H](CO)[C@@H](O)[C@H]2O)cc1F [5-FLUOROURIDINE] | 0.0024 | – | – | – | – | – | – | – | – | – | – | – | – | – | – | – | – | – | – | – | Survival range (Mus musculus [1]): 18; Average weight (Mus musculus [2]): -3.2 g mouse-1; Survival median (Mus musculus [3]): 20; Weight change (Mus musculus [4]): -12%; Weight change (Mus musculus [5]): 5%; Average weight (Mus musculus [6]): -6 g mouse-1; ILS at 8 mg/kg (Mus musculus [7]): 91%; Average weight (Mus musculus [8]): 26 g mouse-1; Survival range (Mus musculus [9]): 21; Survival range (Mus musculus [10]): 18; Survival median (Mus musculus [11]): 23; Average weight (Mus musculus [12]): 25.8 g mouse-1; ILS at 4 mg/kg (Mus musculus [13]): 75%; Survival median (Mus musculus [14]): 21; Weight change (Mus musculus [15]): -23%; Average weight (Mus musculus [16]): 1.2 g mouse-1; ILS at 2 mg/kg (Mus musculus [17]): 66%; Average weight (Mus musculus [18]): 26.4 g mouse-1
C[C@H]1O[C@@H](n2cc(F)c(=O)[nH]c2=O)[C@H](O)[C@@H]1O [DOXIFLURIDINE] | 140 | 11 | 36 | 26.2 | -21 | 28.6 | 54 | 17 | 15 | 2.2 | 54 | 27 | 17 | 7 | 18 | 2 | 14 | 13 | 9 | 15 | Average weight (Mus musculus [21]): -5.6 g mouse-1; Average weight (Mus musculus [22]): -1.4 g mouse-1; Weight change (Mus musculus [40]): -5%; Average weight (Mus musculus [41]): 26.8 g mouse-1; Average weight (Mus musculus [42]): 0.4 g mouse-1
O=c1[nH]c(=O)n(C2OC[C@@H](O)[C@H]2O)cc1F (stereo partly drawn) | 130 | 11 | 25 | 25.8 | -9 | 24.2 | 75 | 21 | 15 | 2.6 | 41 | 25.6 | 17 | 11 | 16 | 8 | 14 | 14 | 17 | 16 | Weight change (Mus musculus [43]): 12%; Average weight (Mus musculus [44]): 3 g mouse-1; Survival median (Mus musculus [45]): 12; Survival range (Mus musculus [46]): 12; ILS at 40 mg/kg (Mus musculus [47]): 0%; Weight change (Mus musculus [40]): 1%; Average weight (Mus musculus [48]): 25.2 g mouse-1; Average weight (Mus musculus [41]): 24.2 g mouse-1; Average weight (Mus musculus [42]): 1.6 g mouse-1
